Paper PMC6591795 (ChemistryOpen, 2019)
Like-named read-outs stand apart in the source and are kept apart here.

Legend:
[1] = biological target: T1, GTB (Homo sapiens, UniProt P16442, G235S/G268A/L266M/R176G); experiment: methyl TROSY CSP titration, TITAN lineshape analysis; assay type: binding; conditions: for Kd: K D
T1 sequence (P16442 64-354 R176G/G235S/L266M/G268A limits assumed): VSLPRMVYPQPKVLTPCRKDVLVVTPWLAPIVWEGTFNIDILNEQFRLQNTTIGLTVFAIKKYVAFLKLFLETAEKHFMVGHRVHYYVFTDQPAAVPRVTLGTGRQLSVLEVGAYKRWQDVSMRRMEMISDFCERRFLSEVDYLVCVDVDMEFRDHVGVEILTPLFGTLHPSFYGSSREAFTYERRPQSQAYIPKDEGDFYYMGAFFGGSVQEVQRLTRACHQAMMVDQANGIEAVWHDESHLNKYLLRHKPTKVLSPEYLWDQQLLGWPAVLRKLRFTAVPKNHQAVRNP
Method in brief: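 Enzyme expressed in D₂O-based M9 minimal medium with ¹³C-methyl precursors, IPTG-induced, and purified by cation-exchange and UDP-affinity chromatography. Ligand titrated at constant protein concentration, with a 2D [¹³C,¹H] HMQC at each point. Kd and koff from a global multi-peak TITAN two-state fit; apo parameters fixed from the ligand-free spectrum; 200-run bootstrap residual resampling.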

[2] = biological target: T1, GTB; conditions: read-out: KD from ITC; UDP binding to GTB:H-Dis; cited from earlier work
[3] = GTB in presence of saturating B-Tris
[4] = GTB in presence of saturating H-Dis
[5] = GTB in presence of saturating H-Tris I
[6] = GTB in presence of saturating H-Tris II
[7] = GTB in presence of saturating H-Tris III
[8] = GTB in presence of saturating H-Tris IV
[9] = GTB in presence of saturating H-Tris V
[10] = GTB in presence of saturating H-Tris VI
[11] = apo GTB, donor-type ligands, Mg2+, 298 K

O=c1ccn([C@@H]2O[C@H](COP(=O)(O)OP(=O)(O)O)[C@@H](O)[C@H]2O)c(=O)[nH]1 [UDP, uridine diphosphate]
koff [1, 3]: 18 ± 1 s⁻¹
kon [1, 3]: 28000 M⁻¹ s⁻¹
koff [1, 4]: 2.6 ± 0.3 s⁻¹
kon [1, 4]: 25000 M⁻¹ s⁻¹
off-rate constant koff ([1]; GTB in presence of saturating H-Dis, from titration analysis (Table 3)): 2.6 Hz
koff [1, 5]: 2.2 ± 0.2 s⁻¹
kon [1, 5]: 58000 M⁻¹ s⁻¹
koff [1, 6]: 1.7 ± 0.3 s⁻¹
kon [1, 6]: 280000 M⁻¹ s⁻¹
koff [1, 7]: 3.6 ± 0.5 s⁻¹
kon [1, 7]: 120000 M⁻¹ s⁻¹
koff [1, 8]: 12 ± 1 s⁻¹
kon [1, 8]: 190000 M⁻¹ s⁻¹
koff [1, 9]: 3.4 ± 0.3 s⁻¹
kon [1, 9]: 120000 M⁻¹ s⁻¹
koff [1, 10]: 2.2 ± 0.2 s⁻¹
kon [1, 10]: 69000 M⁻¹ s⁻¹
kon multiplied by the UDP concentration (comparable to kAB) ([1]; GTB saturated with H-Dis, kon=2.5×10^4 M^−1s^−1 times 250 μM UDP): ca. 6.3 Hz
Kd [1, 3]: 660 ± 10 µM
Kd [1, 4]: 103 ± 2 µM
Kd [1, 5]: 38 ± 1 µM
Kd [1, 6]: 6 ± 1 µM
Kd [1, 7]: 29 ± 1 µM
Kd [1, 8]: 65 ± 2 µM
Kd [1, 9]: 31 ± 1 µM
Kd [1, 10]: 32 ± 1 µM
Kd [1, 11]: 161 ± 3 µM
koff [1, 11]: 243 ± 7 s⁻¹
kon [1, 11]: 1.5e+06 M⁻¹ s⁻¹
Kd [2]: 27 µM
